By Kd is commonly meant the constant that tells how readily two partners part at equilibrium. In general, IC50 refers to the midpoint of a concentration-inhibition curve.

For one data set, the system named is L444P/L444P GCase. Description: GCase lysed cell assay. Format: cell-based, human. The conditions noted are these: L444P/L444P fibroblasts, 72 h; for improvement of GCase activity, compound alone: individual treatment (Fig. 5B).
The target in data set [1] is isolated recombinant PIKfyve (Homo sapiens, UniProt Q9Y2I7). Description: DiscoveRX KINOMEScan for PIKfyve. It is filed as binding.
Chain of isolated recombinant PIKfyve (Q9Y2I7 whole entry): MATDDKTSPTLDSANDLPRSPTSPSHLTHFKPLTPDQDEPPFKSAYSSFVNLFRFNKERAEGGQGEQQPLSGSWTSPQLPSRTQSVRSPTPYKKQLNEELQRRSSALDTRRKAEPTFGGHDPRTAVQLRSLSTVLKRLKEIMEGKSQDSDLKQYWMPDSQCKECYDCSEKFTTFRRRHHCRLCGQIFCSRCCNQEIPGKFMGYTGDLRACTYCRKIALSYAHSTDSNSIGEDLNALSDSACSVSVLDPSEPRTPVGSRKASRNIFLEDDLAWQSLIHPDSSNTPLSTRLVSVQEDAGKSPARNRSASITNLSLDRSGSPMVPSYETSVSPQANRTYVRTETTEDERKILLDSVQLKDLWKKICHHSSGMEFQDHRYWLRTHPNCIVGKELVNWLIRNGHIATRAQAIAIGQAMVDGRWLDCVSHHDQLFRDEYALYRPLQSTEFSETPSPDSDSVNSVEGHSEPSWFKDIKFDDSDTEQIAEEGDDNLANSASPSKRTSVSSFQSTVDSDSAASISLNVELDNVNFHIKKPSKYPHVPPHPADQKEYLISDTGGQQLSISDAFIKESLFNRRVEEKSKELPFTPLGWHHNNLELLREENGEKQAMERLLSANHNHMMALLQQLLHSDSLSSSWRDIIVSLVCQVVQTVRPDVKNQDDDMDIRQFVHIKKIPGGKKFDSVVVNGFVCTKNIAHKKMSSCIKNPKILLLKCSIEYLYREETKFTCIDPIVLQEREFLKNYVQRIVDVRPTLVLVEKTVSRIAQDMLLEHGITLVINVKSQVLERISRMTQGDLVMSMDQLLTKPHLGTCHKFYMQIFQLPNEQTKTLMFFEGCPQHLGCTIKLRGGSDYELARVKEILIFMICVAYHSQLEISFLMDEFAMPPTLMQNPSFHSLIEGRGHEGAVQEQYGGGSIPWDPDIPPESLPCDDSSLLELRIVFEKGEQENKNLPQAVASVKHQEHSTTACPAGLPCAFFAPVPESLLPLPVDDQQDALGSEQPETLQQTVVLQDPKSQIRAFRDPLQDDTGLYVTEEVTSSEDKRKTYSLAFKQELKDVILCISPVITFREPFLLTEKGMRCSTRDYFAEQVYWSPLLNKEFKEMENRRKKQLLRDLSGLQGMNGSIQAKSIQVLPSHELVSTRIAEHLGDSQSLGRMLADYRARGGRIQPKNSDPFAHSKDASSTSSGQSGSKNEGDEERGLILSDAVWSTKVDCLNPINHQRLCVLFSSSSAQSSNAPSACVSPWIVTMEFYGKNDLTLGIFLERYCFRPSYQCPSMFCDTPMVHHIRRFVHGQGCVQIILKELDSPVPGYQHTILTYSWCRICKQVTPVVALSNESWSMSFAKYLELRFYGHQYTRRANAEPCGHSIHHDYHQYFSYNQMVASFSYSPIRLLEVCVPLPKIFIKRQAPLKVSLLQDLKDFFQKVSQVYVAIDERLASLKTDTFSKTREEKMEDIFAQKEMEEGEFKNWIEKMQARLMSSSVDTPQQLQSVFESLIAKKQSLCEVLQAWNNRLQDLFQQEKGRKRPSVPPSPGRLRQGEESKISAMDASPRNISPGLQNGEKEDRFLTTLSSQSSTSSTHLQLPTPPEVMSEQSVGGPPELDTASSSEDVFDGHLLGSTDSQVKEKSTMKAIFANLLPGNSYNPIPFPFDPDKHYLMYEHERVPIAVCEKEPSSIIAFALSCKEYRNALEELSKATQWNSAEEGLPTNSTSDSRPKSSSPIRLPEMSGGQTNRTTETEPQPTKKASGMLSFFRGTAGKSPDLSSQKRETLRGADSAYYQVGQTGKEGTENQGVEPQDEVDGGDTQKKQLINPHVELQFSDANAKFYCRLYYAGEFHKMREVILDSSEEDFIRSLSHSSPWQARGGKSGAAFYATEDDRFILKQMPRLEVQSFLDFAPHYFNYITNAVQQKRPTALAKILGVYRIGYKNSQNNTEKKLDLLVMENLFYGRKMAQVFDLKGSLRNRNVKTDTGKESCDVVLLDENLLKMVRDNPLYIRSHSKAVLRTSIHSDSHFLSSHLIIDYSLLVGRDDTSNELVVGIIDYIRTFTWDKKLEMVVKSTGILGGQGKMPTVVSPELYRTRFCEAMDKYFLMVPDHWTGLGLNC
Data set [2] relates to L444P/L444P Gaucher patient fibroblasts. The data set is described as follows: Nuclear stain cell toxicity/viability. Format: cell-based, human. As to conditions: 72 h, 2.5 µM A16 / 10 µM A18. In outline: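 Toxicity by nuclear stains: fibroblasts at 10,000 cells/well, attached overnight, then treated for 72 h in DMSO (final 0.1%). Stained with Hoechst and SYTOX Orange per the manufacturer's instructions.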

For data set [3] the test system is unchanged. The data set is described as follows: CellTiter-Glo ATP-based viability assay, patient fibroblasts. It is filed as cell-based, human. As to conditions: 72 h. In outline:
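Viability by ATP content: fibroblasts seeded at 10,000 cells/well, attached overnight, then treated for 72 h in DMSO (final 0.1%). CellTiter-Glo added per the manufacturer's instructions; luminescence-based ATP read-out.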
A general note: Cellular ATP, detected with luciferase, serves as a proxy for viable cell number.

Data set [4] concerns ISR and KEGG lysosome pathway genes. Format: cell-based, human. As to conditions: L444P fibroblasts, 24 h; A16 500 nM, A18 1 µM, Apilimod 50 nM.
The next data set concerns U251 cells. Description: PIKfyve-related vacuolization, brightfield microscopy of U251 cells. Format: cell-based, human. The conditions noted are these: high concentrations. An outline of the steps:
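U251 cells plated at 25,000 cells/well, attached overnight, then treated for 24 h in DMSO (final 0.1%). Vacuolization observed by brightfield microscopy.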

The conditions of data set [5]: placebo-controlled trials; cited from earlier work.
Data set [6] concerns integrated stress response (eIF2B). The conditions noted are these: read-out: IC50 (reversal of ISR effects); cited from earlier work.

`c1ccc2c(-c3nn4c(-c5ccncc5)nnc4s3)c[nH]c2c1` [A16]: the “increase of GCase activity, cotreatment with ISRIB (observed)” value in the data set on L444P/L444P GCase (A16 + ISRIB (Fig. 5B)) was ~ 100%. Also, the “improvement of GCase activity, compound alone” value in the data set on L444P/L444P GCase is on record as ~ 70%. In addition, in data set [1], the Kd is below 0.17 nM. Further, the “cell toxicity (Hoechst and Sytox Orange staining)” value in data set [2] was “minimal cell toxicity”. Also, the “cell viability (CellTiter-Glo ATP-based)” value in data set [3] was “above vehicle treatment”. Moreover, the “ISR activation by RNAseq-based transcriptional changes” value in data set [4] is on record as “do not see RNAseq-based transcriptional changes”. The vacuolization phenotype result in the data set with U251 cells is reported as “vacuolization phenotype”.
For `Ic1ccc(Nc2nc(NCCN3CCOCC3)nc(N3CCOCC3)n2)cc1` [A18], the “cell toxicity (Hoechst and Sytox Orange staining)” value in data set [2] was “minimal cell toxicity”. In addition, in data set [3], the “cell viability (CellTiter-Glo ATP-based)” value is listed as “above vehicle treatment”. Moreover, the “ISR activation by RNAseq-based transcriptional changes” value in data set [4] is given as “do not see RNAseq-based transcriptional changes”. Further, the vacuolization phenotype result in the data set with U251 cells is “vacuolization phenotype”.
Turning to `Cc1cccc(/C=N/Nc2cc(N3CCOCC3)nc(OCCc3ccccn3)n2)c1` [Apilimod], the “ISR activation by RNAseq-based transcriptional changes” value in data set [4] is “do not see RNAseq-based transcriptional changes”. Also, in data set [5], the “efficacy in autoimmune disorders (Crohn's Disease, Rheumatoid Arthritis)” value is recorded as “failed to show any efficacy”; the “safety and pharmacokinetic profiles” value was “favorable safety and pharmacokinetic profiles”.
Consider `O=C(COc1ccc(Cl)cc1)NC1CCC(NC(=O)COc2ccc(Cl)cc2)CC1` (stereo not shown) [ISRIB, reference compound], for which the “improvement of GCase activity, compound alone” value in the data set on L444P/L444P GCase was ~ 10%. In data set [6], the IC50 is 5 nM.
